From PubChem
PKD1 inh = inhibitors of human PKD1 kinase, biochemical, fluorescence polarization | inhibition, % (test concentration not listed) | AID 797, 2007 | PKD1 kinase fluorescence polarization assay | actives 0.056% (n = 200,000); in the data active means inhibition above about 50%
KCC2 mod = KCC2 cotransporter modulators, thallium flux, primary screen, cell-based, HEK293 KCC2, FluoZin-2 fluorescence, MLSMR; KCC2 cells, thallium flux FluoZin-2 fluorescence; B-score of Tl+ flux slope (higher = more flux/activation; lower = inhibition) at 10 µM; Solute carrier family 12 member 5 (Homo sapiens), Q9H2X9; actives 2.2% (n = 190,000);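 active means thallium flux slope and its plate-corrected score both differing from the plate sample mean at a set confidence after two filtering rounds, in either direction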;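 further: slope of fluorescence scaled to starting intensity during 10 to 20 s after thallium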
Rad51 HR inh = human RAD51 strand exchange inhibitors, primary screen, biochemical, fluorescence | hRad51 DNA strand exchange, fluorescence dequenching | inhibition, % at 10 µM | actives 0.085% (n = 200,000) | AID 1385, 2008;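 active means inhibition above 40% at the single screening dose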
Target sequence (Q06609 whole entry, looked up): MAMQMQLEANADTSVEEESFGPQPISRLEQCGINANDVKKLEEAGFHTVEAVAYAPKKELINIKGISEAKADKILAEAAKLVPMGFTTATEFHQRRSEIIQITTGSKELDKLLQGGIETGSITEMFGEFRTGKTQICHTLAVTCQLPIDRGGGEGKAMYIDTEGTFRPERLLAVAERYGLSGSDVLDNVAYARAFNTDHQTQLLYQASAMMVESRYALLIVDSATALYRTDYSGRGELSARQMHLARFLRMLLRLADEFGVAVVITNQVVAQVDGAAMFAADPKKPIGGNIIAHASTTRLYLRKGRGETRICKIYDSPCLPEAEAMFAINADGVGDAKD
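material = hRad51 filaments on single-stranded DNA | timing = filaments 15 min 37 °C, then compound 30 min | signal = FRET fluorescence dequenching, excitation 485 nm, emission 520 nm | benchmarks = control wells and blank wells on each plate | evaluation = percent inhibition relative to plate controls and blanks | compound = 10 µM final, single point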
ROMK primary = ROMK potassium channel modulators, primary screen, cell-based, thallium flux, MLSMR library; actives 2% (n = 130,000); B-score at 10 µM; Tet-inducible ROMK, thallium flux fluorescence; actives lie on both sides; AID 1918, 2009; ATP-sensitive inward rectifier potassium channel 1 (Homo sapiens), P48048;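 active means signal ratio slope over the read window, or its plate-corrected B-score, at least 3 SD from the plate mean, either direction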;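 further: B-score of the F/F0 ratio slope over 7 to 12 s after thallium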
KCC2 sec1 = KCC2 modulators in sodium-free buffer, confirmation, cell-based, HEK293 KCC2, thallium flux, secondary assay. shares compounds with KCC2 mod. AID 1713, 2009. normalised thallium flux (F/F0 slope) at 10 µM. FluoZin2 fluorescence; stronger effect = higher value. actives 15% (n = 3,700);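 active means thallium flux slope above the same plate's solvent-only control mean plus 3 SD; inconclusive means the two replicate wells disagree; inactive means no significant difference from solvent-only control wells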
KCC2 bumet counter = thallium flux persisting under bumetanide in KCC2 cells, confirmation, counter-screen for KCC2 modulator project, cell-based, HEK293 KCC2, FluoZin2, secondary assay 3. shares compounds with KCC2 mod. actives 49% (n = 3,700). normalized thallium flux at 10 µM. HEK293-KCC2 + bumetanide/ouabain; stronger effect = higher value. AID 1714, 2009;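 active means thallium entry rate above the same plate's blocked-transporter control wells by more than 3 SD; inconclusive means the two repeat wells disagree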;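 further: raw slope of fluorescence over initial fluorescence between 10 and 20 s after thallium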
KCC2 sec2 = KCC2 modulators without ouabain present, confirmation, cell-based, HEK293 KCC2, thallium flux, FluoZin2, secondary assay 2; AID 1715, 2009; normalized thallium flux at 10 µM; actives 23% (n = 3,700); thallium flux FluoZin2 fluorescence; actives lie on both sides; F/F0 rise rate, 10–20 s post-thallium; shares compounds with KCC2 mod;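 active means thallium flux slope more than 3 SD above or below the plate's solvent-only control mean, mostly below; inconclusive means the two repeat wells disagreed; inactive means no significant shift from solvent-only controls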
HEK counter1 = thallium flux modulation in parental HEK cells, confirmation, counter-screen for KCC2 modulator project, cell-based, counterscreen 1; shares compounds with KCC2 mod; HEK293 parental cells, thallium flux FluoZin2, ouabain; baseline-ratio fluorescence slope, 10–20 s after thallium; thallium flux rate (normalised fluorescence) at 10 µM; actives 46% (n = 3,700); AID 1716, 2009;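 active means thallium flux rate significantly above the same plate's solvent-only control wells, beyond their mean plus 3 SD; inconclusive means the two replicate wells gave conflicting results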
KCC2 ouabain = KCC2 inhibitors and activators, ouabain retest, confirmation, HEK-KCC2 cells | shares compounds with KCC2 mod | raw Tl+ flux slope (below DMSO = inhibition, above = activation) at 10 µM | HEK293-KCC2, thallium flux FluoZin2 fluorescence; bidirectional: low = inhibitor, high = activator | actives 48% (n = 3,700) | AID 1717, 2009;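 active means thallium flux slope beyond 3 SD from same-plate DMSO control mean in most replicates, usually higher, sometimes lower; inconclusive means repeat tests gave conflicting results; inactive means no significant difference from controls in most replicates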;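 further: slope of initial-normalized fluorescence between seconds 10 and 20 after thallium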
HEK293 Tl flux2 = native HEK Tl+ uptake effects, second counter-screen – HEK cells, counterscreen 2, counter-screen for KCC2 modulator project, confirmation; actives 33% (n = 3,700); HEK293 parental, thallium flux FluoZin-2 fluorescence slope; AID 1718, 2009; thallium flux slope at 10 µM; shares compounds with KCC2 mod;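 active means thallium flux slope above the same plate's solvent-control mean plus 3 SD in both duplicate wells; inconclusive means duplicate wells that disagreed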;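 further: run without ouabain in cells lacking the KCC2 cotransporter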
A number is an active result; – = inactive; ? = inconclusive; · = no result shown. Most compounds without a hit are left out; they make up all but 3% or so of the library.

SMILES	PKD1 inh	KCC2 mod	Rad51 HR inh	ROMK primary	KCC2 sec1	KCC2 bumet counter	KCC2 sec2	HEK counter1	KCC2 ouabain	HEK293 Tl flux2
CC1=NOC(=O)/C1=C\c1ccc(-c2cccc(Cl)c2)o1	–	–	–	·	·	·	·	·	·	·
CC1CN(S(=O)(=O)c2ccc(NC(=O)CCCN3C(=O)c4ccccc4C3=O)cc2)CC(C)O1 (stereo not drawn)	–	·	–	·	·	·	·	·	·	·
COc1cccc(CN(C)CC(=O)Nc2ccccc2C(C)C)c1	–	–	–	–	·	·	·	·	·	·
O=C(CCc1ccccc1)c1c(O)cc(O)cc1O	·	-1.4	–	·	–	–	0.025	–	?	–
Cc1ccc(NC(=O)C(C)Sc2nc(=O)cc(N)n2-c2ccccc2)cc1 (stereo not drawn)	–	·	–	–	–	–	–	–	–	–
COCCn1c(-c2ccc(Cl)cc2Cl)nc2c(c(=O)c3ccccc3n2C)c1=O	–	-3.4	–	–	–	–	0.024	?	0.013	–
Cc1noc(C(=O)NCc2ccc(F)cc2)c1Cl	–	6.8	–	·	–	–	–	–	–	–
Cc1cc(C=C2C(=O)c3ccccc3C2=O)c(C)n1-c1ccc(C(=O)O)cc1	–	–	–	–	·	·	·	·	·	·
O=C(c1ccccc1NS(=O)(=O)c1ccc(Cl)cc1)N1CCc2ccccc21	–	6.1	–	·	–	0.044	–	0.013	0.054	0.011
O=C(NC(=S)Nc1ccc(CN2CCOCC2)cc1)c1ccco1	·	11.1	–	·	?	0.0341	–	0.0135	0.0391	0.0124
CCOC(=O)C1CCCN(C(=S)Nc2cccc(Cl)c2C)C1 (stereo not drawn)	–	–	–	·	·	·	·	·	·	·
C/C(=N\NC(=O)c1ccc(-c2ccccc2)cc1)C1C(=O)c2ccccc2C1=O	–	–	–	–	·	·	·	·	·	·
O=C(Nc1nnc(C(F)(F)F)s1)C1COc2ccccc2O1 (stereo not drawn)	–	-3.8	–	·	–	–	–	–	–	–
O=S(=O)(Nc1nc2ccccc2nc1Nc1cccc(S(=O)(=O)N2CCCCC2)c1)c1ccccc1	–	-3.5	–	·	–	–	–	?	?	–
Cc1cccc(NC(=S)N/N=C/c2cccn2Cc2ccc(F)cc2)c1	–	6.26	–	–	–	0.00879	?	–	–	–
CCOc1ccc(/C=N/OCC(=O)NCc2ccc3c(c2)OCO3)cc1OC	–	–	–	·	·	·	·	·	·	·
CCOc1ccc(NS(=O)(=O)c2ccc(C)c(C(=O)NCCCn3ccnc3)c2)cc1	–	–	–	–	·	·	·	·	·	·
O=C(NC(=S)N1CCN(c2ccccn2)CC1)c1ccccc1	–	17.4	·	–	–	0.0427	–	0.0295	0.0389	0.0191
